# Active and inactive are the calls of the source. The calls are words filed in the database; no cut-off is given here.
# Assays:
# Assay type in all cases: functional, cell-based
# Huh-7 [1] = test: Growth inhibition of human HuH7 cells incubated for 48 hrs by Giemsa staining
# Outline: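 Cells grown overnight, compound added from DMSO solution, then incubated 48 h more. Attached cells stained with Giemsa and photographed; qualitative read-out.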
# MCF7 = test: Induction of cell death in human MCF7 cells at 2.5 to 40 uM incubated for 72 hrs by SRB assay
# Outline: (§1)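 Cells seeded and grown 24 h at 37 °C, then treated 72 h in triplicate. Fixed with cold 10% TCA 1 h at 4 °C, stained with 0.4% SRB in 1% acetic acid 10 min, washed in 1% acetic acid. Dye solubilized in 10 mM Tris base; absorbance read at 515 nm. Normalized to DMSO control and Tz; three independent experiments.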
# Huh-7 [2] = test: Induction of cell death in human HuH7 cells at 2.5 to 40 uM incubated for 72 hrs by SRB assay; outline: as §1
# HCT-116 = test: Induction of cell death in human HCT116 cells at 2.5 to 40 uM incubated for 72 hrs by SRB assay; outline: as §1
SMILES,growth inhibition (GI) (Huh-7 [1]),also measured
CC(C)(C)C(=O)N(CC(=O)O)C[C@@H]1CSC(c2ccccc2)N1C(=O)c1ccccc1 (stereo partly drawn),inactive,–
CC(C)(C)C(=O)N(CCc1ccsc1)C[C@@H]1CSC(c2ccccc2)N1C(=O)c1ccccc1 (stereo partly drawn),inactive,Activity (MCF7): inactive; Activity (Huh-7 [2]): inactive; Activity (HCT-116): inactive
CCCCCCC(=O)N(CC(=O)O)C[C@@H]1CSC(c2ccccc2)N1C(=O)c1ccccc1 (stereo partly drawn),inactive,–
CCCCCCC(=O)N(CC(=O)OC)C[C@@H]1CSC(c2ccccc2)N1C(=O)c1ccccc1 (stereo partly drawn),inactive,–
CCCCCCC(=O)N(CCc1ccsc1)C[C@@H]1CSC(c2ccccc2)N1C(=O)c1ccccc1 (stereo partly drawn),inactive,–
CCCCCCC(C)NC(=O)[C@@H]1CSC(c2ccccc2)N1C(=O)Cn1cc(C)c(=O)[nH]c1=O (stereo partly drawn),inactive,–
CCCCCCCCCCC(=O)N(CC(=O)O)C[C@@H]1CSC(c2ccccc2)N1C(=O)c1ccccc1 (stereo partly drawn),inactive,–
CCCCCCCCCCC(=O)N(CC(=O)OC)C[C@@H]1CSC(c2ccccc2)N1C(=O)c1ccccc1 (stereo partly drawn),inactive,–
CCCCCCCCCCC(=O)N(CCc1ccsc1)C[C@@H]1CSC(c2ccccc2)N1C(=O)c1ccccc1 (stereo partly drawn),inactive,–
CCCCCCCCCCCCNC(=O)[C@@H]1CSC(c2ccccc2)N1C(=O)Cn1cc(C)c(=O)[nH]c1=O (stereo partly drawn),inactive,–
CCOC(=O)Cn1cc(C(=O)N2C(c3ccccc3)SC[C@H]2C(=O)OCC)nn1 (stereo partly drawn),inactive,–
CCOC(=O)[C@@H]1CSC(c2ccccc2)N1C(=O)c1cn(CC(=O)OCc2ccccc2)nn1 (stereo partly drawn),inactive,–
CCOC(=O)[C@@H]1CSC(c2ccccc2)N1C(=O)c1cn(CC(O)CO)nn1 (stereo partly drawn),inactive,–
CCOC(=O)[C@@H]1CSC(c2ccccc2)N1C(=O)c1cn(CC2OCOC2(C)C)nn1 (stereo partly drawn),inactive,–
CCOC(=O)[C@@H]1CSC(c2ccccc2)N1C(=O)c1cn(CCCCCCO)nn1 (stereo partly drawn),inactive,–
